According to PubChem BioAssay AID588830 (Broad Institute, 2011):
The source made the active and inactive calls.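 How the source made its calls: active means fitted IC50 for falling signal at or below ten times the top tested dose; inconclusive means flat fit with 30 to 70% signal loss, or poor fit; inactive means the rest.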

tested on: not listed separately; assay: short-term cytotoxicity in ldlA[mSR-BI] cells, dose response, cytotoxicity control for SR-BI HDL uptake inhibitor project, cell-based, CellTiter-Glo luminescence, 3 h, dry powder (AID 588830); conditions: ldlA[mSR-BI] CHO cells viability, CellTiter-Glo ATP, 3 h; at 35 µM (top of the series)
Method in brief: (§1)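 Test system: ldlA[mSR-BI] cells, scavenger receptor B1-expressing line / Medium: PSG and 10% FCS in Ham's F12 / Dosing: 8-concentration series per compound, added by pin transfer / Timing: 3 h at 37 °C, then 10 min with reagent / Signal: luminescence of cellular ATP via Cell Titer Glo reagent / Measure: cytotoxicity IC50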

| SMILES | activity change, negative = cytotoxicity |
| --- | --- |
| COc1ccc(-c2nnn(CC(=O)N(C3CCCCC3)C(C)C(=O)NC3CCCC3)n2)cc1OC (configuration not stated) | -4.74% (inactive) |
| C[C@H]1CN([C@@H](C)CO)C(=O)c2cccc(NC(=O)Nc3ccccc3)c2O[C@@H]1CN(C)C | -1.76% (inactive) |
| O=C(Nc1cc(C(F)(F)F)ccc1Cl)c1ccccc1NS(=O)(=O)c1ccc(Cl)cc1 | -7.07% (inactive) |
| N#Cc1sc2nc(C3CC3)cc(-c3ccc(Cl)cc3)c2c1N | -7.15% (inactive) |
| C[C@H]1CN([C@@H](C)CO)C(=O)c2cccc(NS(C)(=O)=O)c2O[C@@H]1CN(C)Cc1ccc(Cl)c(Cl)c1 | 1.6% (inactive) |
| O=C(Nc1ccc(-c2nc3ccc(NC(=O)c4ccc(Cl)cc4)cc3[nH]2)cc1)c1ccc(Cl)cc1 | 3.4% (inactive) |
| O=C(Nc1ccccc1)c1ccccc1NS(=O)(=O)c1ccc(Cl)cc1 | -7.39% (inactive) |
| C[C@@H]1CN([C@H](C)CO)C(=O)c2cc(NC(=O)Cc3cn(C)c4ccccc34)ccc2O[C@H]1CN(C)S(=O)(=O)c1ccc(Cl)cc1 | -0.219% (inactive) |
| C[C@@H]1CN([C@H](C)CO)C(=O)c2cc(NC(=O)Cc3cn(C)c4ccccc34)ccc2O[C@H]1CN(C)S(=O)(=O)c1ccc(F)cc1 | 1.06% (inactive) |
| COC(=O)c1cn(C(=O)c2cccc3ccccc23)c2ccccc12 | -13.3% (inactive) |
| O=C(Nc1ccc(-c2nc3cc(NC(=O)c4ccccc4Cl)ccc3o2)cc1)c1ccccc1Cl | 11.9% (inactive) |
| C[C@@H]1CN([C@H](C)CO)C(=O)c2cc(NC(=O)Cc3cn(C)c4ccccc34)ccc2O[C@@H]1CN(C)S(=O)(=O)c1ccc(F)cc1 | 2.73% (inactive) |
| CCn1c(COc2c(C)cccc2C)nnc1SCC(=O)N1CCN(c2ccccc2)CC1 | -9.72% (inactive) |
| O=C(Nc1ccc(-c2nc3cc(NC(=O)c4ccccc4[N+](=O)[O-])ccc3o2)cc1)c1ccccc1[N+](=O)[O-] | 1.25% (inactive) |
| C[C@H](CO)N1C[C@H](C)[C@H](CN(C)S(=O)(=O)c2ccc(F)cc2)Oc2ccc(NC(=O)Cc3ccccc3)cc2C1=O | -1.65% (inactive) |
| C[C@H]1CN([C@@H](C)CO)C(=O)c2cc(NC(=O)Nc3ccccc3)ccc2O[C@@H]1CN(C)Cc1ccc(Cl)c(Cl)c1 | -3.67% (inactive) |
| Cc1cc(C)c2c(c1)NC(c1cc3c(cc1Br)OCO3)C1CC=CC21 (configuration not stated) | -9.46% (inactive) |
| CC(C)NC(=O)Nc1cccc2c1O[C@H](CN(C)Cc1ccc(Cl)c(Cl)c1)[C@@H](C)CN([C@@H](C)CO)C2=O | 3.31% (inactive) |
| CCc1sc(N2C(=O)C3C4CCC(C4=C(C)C)C3C2=O)nc1-c1ccccc1 (configuration not stated) | -2.48% (inactive) |
| C[C@H]1CN([C@@H](C)CO)C(=O)c2cccc(N(C)C)c2O[C@@H]1CN(C)Cc1ccc(Cl)c(Cl)c1 | -3.41% (inactive) |
| CCOC(=O)N1CCC(NC(=O)c2ccc3c(c2)N(Cc2ccc(F)cc2)CCS3)CC1 | -4.76% (inactive) |
| CNC[C@@H]1Oc2ccc(NC(=O)Cc3cn(C)c4ccccc34)cc2C(=O)N([C@H](C)CO)C[C@H]1C | -4.04% (inactive) |
| CCC(=O)N1CCc2cc(-c3csc(NC(=O)c4ccco4)n3)ccc21 | -8.77% (inactive) |
| C[C@@H]1CN([C@@H](C)CO)C(=O)c2cc(NC(=O)Cc3cn(C)c4ccccc34)ccc2O[C@H]1CN(C)S(=O)(=O)c1ccc(F)cc1 | -8.52% (inactive) |
| O=C(Nc1ccc(Cl)cc1C(=O)c1ccc(Cl)cc1)c1cc(Br)ccc1NS(=O)(=O)c1ccc(Cl)cc1 | -10% (inactive) |

same assay, conditions: ldlA[mSR-BI] CHO cells viability, CellTiter-Glo ATP, 3 h; at 68 µM (top of the series)

| SMILES | activity change, negative = cytotoxicity |
| --- | --- |
| CCOc1ccc(NC(=O)CN2CCN(CC(=O)Nc3cc(OC)cc(OC)c3)CC2)cc1 | -11.7% (inactive) |

tested on: ldlA[mSR-BI] CHO cells viability, CellTiter-Glo ATP, 3 h; assay: as above; conditions: not given
Method in brief: as §1

| SMILES | IC50 |
| --- | --- |
| Cc1ccc(-c2nnc(N3CCC(C)CC3)c3ccccc23)cc1C | 68.5 µM |
| C[C@H]1CN([C@@H](C)CO)C(=O)c2cccc(NC(=O)Nc3ccccc3)c2O[C@@H]1CN(C)Cc1ccc(C(F)(F)F)cc1 | 66.6 µM |
| O=C(Nc1ccc(-c2nc3ccc(NC(=O)c4ccccc4)cc3[nH]2)cc1)c1ccccc1 | > 70 µM (inactive) |
| Cc1ccc2oc(-c3cccc(NC(=O)c4cc(-n5cnnc5)ccc4Cl)c3)nc2c1 | 12.8 µM |
| Cc1cc(C(=O)C(C)OC(=O)C2=NNC(=O)CC2)c(C)n1-c1ccc(OC(F)F)cc1 (configuration not stated) | > 70 µM (inactive) |
| O=C(Nc1cc(Cl)ccc1Cl)c1cc(Cl)ccc1NS(=O)(=O)c1ccc(Cl)c([N+](=O)[O-])c1 | > 70 µM (inactive) |
